Source: ChEMBL document CHEMBL3259661, “Identification of a neuroprotective and selective butyrylcholinesterase inhibitor derived from the natural alkaloid evodiamine” (Eur J Med Chem, 2014)
The source made the active and inactive calls. No cut-off for these calls is given here.

Assays:
[1] = biological target: Acetylcholinesterase (Electrophorus electricus) (UniProt O42275); test: Inhibition of electric eel AChE at 10 uM by Ellman's method
[2] = Selectivity ratio of IC50 for Electrophorus electricus acetylcholinesterase to IC50 for equine serum butyrylcholinesterase
Method in brief: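 Ratio IC50(AChE)/IC50(BChE), with both IC50s from Ellman assays (electric eel AChE, equine serum BChE, 25 °C, 412 nm, at least five concentrations in triplicate, at least 3 independent determinations).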

Acetylcholinesterase = Acetylcholinesterase (Electrophorus electricus, UniProt O42275); test: Inhibition of electric eel AChE by Ellman's method
Method in brief: (§1)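 Ethanol stocks diluted into assay, highest final concentration 10^-4 M. For curves, at least five concentrations (normally 10^-4 to 10^-9 M), each in triplicate; at least 3 independent determinations.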

Cholinesterase = Cholinesterase (Equus caballus, UniProt P81908); test: (§2) Inhibition of equine serum BChE by Ellman's method; method in brief: as §1
[3] = biological target: Cholinesterase (Equus caballus) (UniProt P81908); test: Inhibition of equine serum BChE at 10 uM by Ellman's method
HT-22 [4] = test: Neuroprotection against glutamate challenged mouse HT22 cells assessed as reduction in cell viability at 5 uM after 48 hrs by MTT assay; type: functional, cell-based
HT-22 [5] = test: Neuroprotection against glutamate challenged mouse HT22 cells assessed as reduction in cell viability at 5 to 10 uM after 48 hrs by MTT assay; type: functional, cell-based
Method in brief: (§3)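 Murine hippocampal HT-22 cells grown in high-glucose DMEM + 10% heat-inactivated FCS, 37 °C, 5% CO2. Seeded 5 × 10³/well, cultured 24 h, then 24 h with compound (DMSO stock, final DMSO ≤0.1%) plus 5 mM glutamate. MTT (4 mg/mL stock diluted 1:10) for 3 h, 10% SDS lysis, absorbance 560 nm next day. Viability as % of untreated control. Means ± SD, ≥3 independent experiments.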

[6] = Antioxidant activity in phosphate buffer assessed as scavenging activity against peroxy radicals at pH 7.4 by ORAC-FL method relative to trolox; type: functional
Method in brief: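 ORAC-FL in 75 mM phosphate buffer pH 7.4, 37 °C; sample with fluorescein (300 nM final) preincubated 15 min, then AAPH (12 mM final) added; fluorescence read every 60 s for 90 min (ex 485/em 535 nm). Blank and Trolox calibration in each assay; AUC from blank-normalised decay curves; expressed as Trolox equivalents.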

[7] = biological target: Cholinesterase (Equus caballus) (UniProt P81908); test: Binding affinity to equine serum BChE assessed as compound-enzyme complex stability
Method in brief: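 Kinetic study on equine serum BChE with time-dependent inhibition followed to steady state (60 min); equilibrium constant of inhibitor–BChE complex (K_C) and carbamoylation rate constant (k3) determined.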

[8] = biological target: Cholinesterase (Equus caballus) (UniProt P81908); test: as §2; settings: TDE = time-dependent effect; method in brief: as §1
HT-22 [9] = test: Neurotoxicity against mouse HT22 cells assessed as reduction in cell viability at 25 uM […] by MTT assay; type: toxicity, cell-based; settings: ht-22, 25 µM
HT-22 [10] = test: Neuroprotection against glutamate challenged mouse HT22 cells assessed as reduction in cell viability at 1 to 25 uM after 48 hrs by MTT assay; type: functional, cell-based; method in brief: as §3
HT-22 [11] = test: Neurotoxicity against mouse HT22 cells assessed as reduction in cell viability at 1 to 10 uM […] by MTT assay; type: toxicity, cell-based; settings: ht-22, 10 µM
[12] = biological target: Acetylcholinesterase (Electrophorus electricus) (UniProt O42275); test: Inhibition of electric eel AChE at 100 uM by Ellman's method
[13] = biological target: Cholinesterase (Equus caballus) (UniProt P81908); test: Inhibition of equine serum BChE at 100 uM by Ellman's method
HT-22 [14] = test: Neurotoxicity against mouse HT22 cells assessed as reduction in cell viability at 1 to 25 uM […] by MTT assay; type: toxicity, cell-based; settings: ht-22, 25 µM

Sequence of Cholinesterase (P81908 whole entry): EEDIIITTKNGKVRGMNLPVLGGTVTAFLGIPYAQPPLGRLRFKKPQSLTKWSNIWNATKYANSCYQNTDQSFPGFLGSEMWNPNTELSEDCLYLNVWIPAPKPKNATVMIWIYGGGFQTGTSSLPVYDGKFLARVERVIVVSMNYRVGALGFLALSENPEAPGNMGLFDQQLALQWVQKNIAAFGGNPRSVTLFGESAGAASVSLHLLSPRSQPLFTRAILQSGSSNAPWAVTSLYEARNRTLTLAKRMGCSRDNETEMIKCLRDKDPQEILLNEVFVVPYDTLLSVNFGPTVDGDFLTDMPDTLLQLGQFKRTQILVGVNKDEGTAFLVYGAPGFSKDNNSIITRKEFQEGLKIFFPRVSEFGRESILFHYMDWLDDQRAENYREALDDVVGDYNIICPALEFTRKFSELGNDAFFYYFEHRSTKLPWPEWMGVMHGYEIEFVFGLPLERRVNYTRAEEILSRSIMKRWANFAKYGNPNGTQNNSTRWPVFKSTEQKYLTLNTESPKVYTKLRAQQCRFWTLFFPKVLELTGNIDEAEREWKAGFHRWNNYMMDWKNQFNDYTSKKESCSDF
Sequence of Cholinesterase (Equus caballus) (P81908 whole entry): as above
Sequence of Acetylcholinesterase (O42275 whole entry): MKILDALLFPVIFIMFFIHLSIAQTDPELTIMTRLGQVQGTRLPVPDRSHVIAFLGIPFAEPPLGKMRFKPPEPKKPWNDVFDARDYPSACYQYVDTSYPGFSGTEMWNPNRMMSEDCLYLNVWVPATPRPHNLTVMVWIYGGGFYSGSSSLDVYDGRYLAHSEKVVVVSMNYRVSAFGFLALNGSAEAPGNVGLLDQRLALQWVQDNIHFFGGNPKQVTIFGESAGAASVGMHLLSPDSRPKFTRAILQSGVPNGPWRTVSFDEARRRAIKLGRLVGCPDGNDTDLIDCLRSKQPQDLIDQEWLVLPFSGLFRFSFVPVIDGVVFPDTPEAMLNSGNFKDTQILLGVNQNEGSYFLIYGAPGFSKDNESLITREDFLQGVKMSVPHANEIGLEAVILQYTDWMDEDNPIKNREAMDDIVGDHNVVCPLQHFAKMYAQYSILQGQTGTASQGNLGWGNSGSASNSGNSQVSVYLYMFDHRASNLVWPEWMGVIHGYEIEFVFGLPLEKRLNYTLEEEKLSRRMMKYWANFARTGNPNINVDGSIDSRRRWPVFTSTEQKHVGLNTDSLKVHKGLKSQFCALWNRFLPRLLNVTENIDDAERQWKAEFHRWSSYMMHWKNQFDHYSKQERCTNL
Sequence of Acetylcholinesterase (Electrophorus electricus) (O42275 24-633 limits assumed): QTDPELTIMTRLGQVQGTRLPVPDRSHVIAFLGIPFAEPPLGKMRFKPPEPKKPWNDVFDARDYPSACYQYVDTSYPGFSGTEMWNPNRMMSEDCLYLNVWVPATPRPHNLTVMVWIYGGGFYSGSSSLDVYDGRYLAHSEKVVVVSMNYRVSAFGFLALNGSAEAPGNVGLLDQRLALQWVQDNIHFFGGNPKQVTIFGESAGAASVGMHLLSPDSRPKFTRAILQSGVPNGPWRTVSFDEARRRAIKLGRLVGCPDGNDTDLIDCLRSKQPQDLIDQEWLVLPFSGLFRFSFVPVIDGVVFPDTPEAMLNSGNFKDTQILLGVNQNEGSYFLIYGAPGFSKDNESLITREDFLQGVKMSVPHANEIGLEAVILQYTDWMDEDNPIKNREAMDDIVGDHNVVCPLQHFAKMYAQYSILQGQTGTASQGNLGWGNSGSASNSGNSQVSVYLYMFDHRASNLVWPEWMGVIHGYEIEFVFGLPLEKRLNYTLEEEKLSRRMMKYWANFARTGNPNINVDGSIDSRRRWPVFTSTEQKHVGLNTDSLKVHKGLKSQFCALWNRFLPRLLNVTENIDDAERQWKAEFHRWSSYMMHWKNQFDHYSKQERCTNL

Compound: CN1c2ccc(OCc3ccccc3)cc2C(=O)N2CCc3c([nH]c4ccccc34)C21 (stereo not given)
- inhibition [1]: 5.52%
- Ratio IC50 [2]: 3.42
- IC50 (Acetylcholinesterase): 3.01 µM
- IC50 (Cholinesterase): 0.88 µM
- inhibition [3]: 6.07%

Compound: COc1cccc(NC(=O)Oc2ccc3c(c2)C(=O)N2CCc4c([nH]c5ccccc45)C2N3C)c1 (stereo not given)
- inhibition [1]: 15%
- IC50 (Acetylcholinesterase): > 10 µM
- IC50 (Cholinesterase): > 10 µM
- inhibition [3]: 3%

Compound: CNC(=O)Oc1ccc2c(c1)[C@]1(C)CCN(C)[C@@H]1N2C
- inhibition [1]: 8.11%
- inhibition [3]: 7.22%

Compound: CCCCNC(=O)Oc1ccc2c(c1)CN1CCc3c([nH]c4ccccc34)C1N2C (stereo not given)
- inhibition [1]: 47%
- Ratio IC50 [2]: > 2.52
- IC50 (Acetylcholinesterase): > 10 µM
- IC50 (Cholinesterase): 3.97 µM
- inhibition [3]: 5.4%

Compound: CN1c2ccc(OC(=O)NCc3ccccc3)cc2CN2CCc3c([nH]c4ccccc34)C21 (stereo not given)
- inhibition [1]: 34%
- Ratio IC50 [2]: > 4.65
- IC50 (Acetylcholinesterase): > 10 µM
- IC50 (Cholinesterase): 2.15 µM
- inhibition [3]: 5.67%

Compound: O=c1c(O)c(-c2ccc(O)c(O)c2)oc2cc(O)cc(O)c12
- Activity (HT-22 [4]): Active

Compound: CN1c2ccc(O)cc2C(=O)N2CCc3c([nH]c4ccccc34)C21 (stereo not given)
- inhibition [1]: 29%
- IC50 (Acetylcholinesterase): > 100 µM
- IC50 (Cholinesterase): > 100 µM

Compound: CCCCNC(=O)Oc1ccc2c(c1)C(=O)N1CCc3c([nH]c4ccccc34)C1N2C (stereo not given)
- inhibition [1]: 10%
- IC50 (Acetylcholinesterase): > 10 µM
- IC50 (Cholinesterase): > 10 µM
- inhibition [3]: 12%

Compound: CC(C)c1ccc(NC(=O)Oc2ccc3c(c2)C(=O)N2CCc4c([nH]c5ccccc45)C2N3C)cc1 (stereo not given)
- inhibition [1]: 14%
- IC50 (Acetylcholinesterase): > 10 µM
- IC50 (Cholinesterase): > 10 µM
- inhibition [3]: 7%

Compound: CN1c2ccc(OC(=O)NCc3ccccc3)cc2C(=O)N2CCc3c([nH]c4ccccc34)C21 (stereo not given)
- inhibition [1]: 10%
- IC50 (Acetylcholinesterase): > 10 µM
- IC50 (Cholinesterase): > 10 µM
- inhibition [3]: 15%

Compound: CC(C)c1ccc(NC(=O)Oc2ccc3c(c2)CN2CCc4c([nH]c5ccccc45)C2N3C)cc1 (stereo not given)
- inhibition [1]: 13%
- IC50 (Acetylcholinesterase): > 10 µM
- IC50 (Cholinesterase): > 10 µM
- inhibition [3]: 41%

Compound: COc1cccc(NC(=O)Oc2ccc3c(c2)CN2CCc4c([nH]c5ccccc45)C2N3C)c1 (stereo not given)
- inhibition [1]: 19%
- IC50 (Acetylcholinesterase): > 10 µM
- IC50 (Cholinesterase): > 10 µM
- inhibition [3]: 30%

Compound: CN1c2ccccc2CN2CCc3c([nH]c4ccccc34)C21 (stereo not given)
- inhibition [1]: 24%
- Ratio IC50 [2]: > 3.73
- Activity (HT-22 [5]): Active
- IC50 (Acetylcholinesterase): > 10 µM
- IC50 (Cholinesterase): 2.68 µM
- ORAC value (Trolox equivalents) [6]: 2.32
- inhibition [3]: 5.57%

Compound: CN1c2ccccc2C(=O)N2CCc3c([nH]c4ccccc34)C21 (stereo not given)
- inhibition [1]: 37%
- Ratio IC50 [2]: > 2.16
- IC50 (Acetylcholinesterase): > 10 µM
- IC50 (Cholinesterase): 4.62 µM
- inhibition [3]: 5.34%

Compound: CCNC(=O)Oc1ccc2c(c1)CN1CCc3c([nH]c4ccccc34)C1N2C (stereo not given)
- inhibition [1]: 26%
- Ratio IC50 [2]: > 9.71
- IC50 (Acetylcholinesterase): > 10 µM
- IC50 (Cholinesterase): 1.03 µM
- inhibition [3]: 5.99%

Compound: CCCCCCCNC(=O)Oc1ccc2c(c1)CN1CCc3c([nH]c4ccccc34)C1N2C (stereo not given)
- K [7]: 492 nM
- inhibition [1]: 17%
- Ratio IC50 [2]: > 130
- IC50 (Acetylcholinesterase): > 10 µM
- IC50 (Cholinesterase): 0.077 µM
- inhibition [8]: tde
- ORAC value (Trolox equivalents) [6]: 1.75
- inhibition [3]: 7.11%
- Activity (HT-22 [9]): Toxic
- Activity (HT-22 [10]): Active
- Activity (HT-22 [11]): Non-toxic

Compound: CN1c2ccc(O)cc2CN2CCc3c([nH]c4ccccc34)C21 (stereo not given)
- inhibition [12]: 43%
- inhibition [13]: 47%
- Ratio IC50 [2]: > 5.17
- IC50 (Acetylcholinesterase): > 100 µM
- IC50 (Cholinesterase): 19.3 µM
- ORAC value (Trolox equivalents) [6]: 3.55
- inhibition [3]: 4.71%
- Activity (HT-22 [9]): Toxic
- Activity (HT-22 [10]): Active
- Activity (HT-22 [11]): Non-toxic

Compound: CCNC(=O)Oc1ccc2c(c1)C(=O)N1CCc3c([nH]c4ccccc34)C1N2C (stereo not given)
- inhibition [1]: 15%
- IC50 (Acetylcholinesterase): > 10 µM
- IC50 (Cholinesterase): > 10 µM
- inhibition [3]: 21%

Compound: CCCCCCCNC(=O)Oc1ccc2c(c1)C(=O)N1CCc3c([nH]c4ccccc34)C1N2C (stereo not given)
- Activity (HT-22 [14]): Toxic
- ORAC value (Trolox equivalents) [6]: 0.32
- Activity (HT-22 [10]): Active
